The source made the active and inactive calls. No cut-off for these calls is given here.
Experiments:
[1] = target: T1, 2-amino-4-hydroxy-6-hydroxymethyldihydropteridin e pyrophosphokinase (Staphylococcus aureus, UniProt X5EH84); assay: Binding affinity to Staphylococcus aureus recombinant HPPK by surface plasmon resonance analysis in presence of ATP
T1 sequence (X5EH84 whole entry): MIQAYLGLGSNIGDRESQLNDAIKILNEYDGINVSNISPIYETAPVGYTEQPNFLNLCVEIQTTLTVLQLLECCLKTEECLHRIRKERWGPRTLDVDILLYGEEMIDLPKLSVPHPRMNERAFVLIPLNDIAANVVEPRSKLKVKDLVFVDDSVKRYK
Procedure, shortened: (§1)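 Ni/NHS-EDC capture-coupled on an NTA chip (SaHPPK loaded at 225 μg mL⁻¹, ~5400 RU; EcDHPS at 80 μg mL⁻¹, ~7200 RU), with a USP7 control surface. Analytes were 3-fold serially diluted, with 30 s contact at 60 μL min⁻¹ and 60 s dissociation, in duplicate or more. Responses were double-referenced and equilibrium responses fit to a 1:1 steady-state model.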

[2] = target: T1, 2-amino-4-hydroxy-6-hydroxymethyldihydropteridin e pyrophosphokinase; assay: Binding affinity to Staphylococcus aureus recombinant HPPK by surface plasmon resonance analysis; procedure, shortened: as §1
Dihydropteroate synthase = target: T2, Dihydropteroate synthase (Bacteria, UniProt P0AC13); assay: Binding affinity to Escherichia coli DHPS by surface plasmon resonance analysis; procedure, shortened: as §1
T2 sequence (P0AC13 whole entry): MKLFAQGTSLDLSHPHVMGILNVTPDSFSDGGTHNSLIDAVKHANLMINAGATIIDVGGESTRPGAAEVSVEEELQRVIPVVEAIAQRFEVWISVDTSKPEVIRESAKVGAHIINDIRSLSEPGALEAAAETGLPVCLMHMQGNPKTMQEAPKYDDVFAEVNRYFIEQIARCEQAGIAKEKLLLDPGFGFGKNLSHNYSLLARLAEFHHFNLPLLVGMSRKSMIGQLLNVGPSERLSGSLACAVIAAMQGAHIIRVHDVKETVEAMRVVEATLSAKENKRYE

[3] = target: T3, 2-amino-4-hydroxy-6-hydroxymethyldihydropteridin e pyrophosphokinase (Staphylococcus aureus) (UniProt X5EH84); assay: Binding affinity to Staphylococcus aureus HPPK in absence of ATP by NMR spectroscopy
T3 sequence (whole entry): T1 sequence (X5EH84 whole entry)

[4] = target: T3, 2-amino-4-hydroxy-6-hydroxymethyldihydropteridin e pyrophosphokinase (Staphylococcus aureus); assay: Binding affinity to Staphylococcus aureus HPPK in presence of ATP by NMR spectroscopy
[5] = target: T3, 2-amino-4-hydroxy-6-hydroxymethyldihydropteridin e pyrophosphokinase (Staphylococcus aureus); assay: Binding affinity to Staphylococcus aureus HPPK in presence of AMPCPP by NMR spectroscopy
Procedure, shortened: (§2)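 ¹⁵N-labelled SaHPPK was expressed in E. coli BL21(DE3) in minimal medium with ¹⁵N ammonium chloride. 2D ¹⁵N HSQC spectra used ~120 μM SaHPPK in 50 mM HEPES pH 8 with 10 mM Mg²⁺ and saturating AMPCPP. Ligand was titrated to saturation from a 50 mM DMSO-d₆ stock, and binding was tracked by backbone amide chemical shift perturbations.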

[6] = target: T3, 2-amino-4-hydroxy-6-hydroxymethyldihydropteridin e pyrophosphokinase (Staphylococcus aureus); assay: Binding affinity to Staphylococcus aureus HPPK in presence of AMPCPP by 2D 15N HSQC NMR spectroscopy; procedure, shortened: as §2
[7] = target: T1, 2-amino-4-hydroxy-6-hydroxymethyldihydropteridin e pyrophosphokinase; assay: Inhibition of Staphylococcus aureus HPPK after 20 mins by luciferase reporter gene assay
Procedure, shortened: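 Kinase-Glo ATP-depletion assay: HPPK 0.4 ng μL⁻¹ with 0.3 μM pterin and 0.2 μM ATP in 100 mM Tris-HCl pH 8.5, 10 mM MgCl₂, 0.01% BSA, 0.01% Tween 20, 10 mM β-mercaptoethanol. Compound added from 50% DMSO solution; 20 min at room temperature, then stopped with Kinase-Glo reagent and luminescence read 10 min later. Triplicates; IC50 from sigmoidal dose–response fit.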

[8] = target: T1, 2-amino-4-hydroxy-6-hydroxymethyldihydropteridin e pyrophosphokinase; assay: Binding affinity to Staphylococcus aureus HPPK by isothermal calorimetry

Row | Structure (SMILES) | Kd [1] [µM] | Kd [2] [µM] | Kd (Dihydropteroate synthase) [µM] | IC50 [7] [µM] | Kd [8] [µM] | Activity [3] | Activity [4] | Activity [5] | Activity [6]
1 | Nc1nc2[nH]c(SCc3ccccc3)nc2c(=O)[nH]1 | 1.79 | 13.5 | 43.9 |  |  |  |  |  | 
2 | COc1ccc(C(=O)CSc2nc3nc(N)[nH]c(=O)c3[nH]2)cc1 | 1.09 | 76.6 | 3.9 |  |  | inactive | Active | Active | Active
3 | Nc1nc2[nH]c(SCc3ccccc3F)nc2c(=O)[nH]1 | 0.45 | 4.3 | 8.5 | 24.9 |  |  |  |  | 
4 | N#Cc1ccc(CSc2nc3nc(N)[nH]c(=O)c3[nH]2)cc1 | 0.66 | 11.1 | 12.3 |  |  |  |  |  | 
5 | COc1ccc(CCSc2nc3c(=O)[nH]c(N)nc3[nH]2)cc1 | 7.8 | 73.5 | 14.2 |  |  |  |  |  | 
6 | Nc1nc2[nH]c(SCC(=O)c3ccc(-c4ccccc4)cc3)nc2c(=O)[nH]1 | 0.81 | 21.5 | 8.4 |  |  |  |  |  | 

Continued by falling Kd [1], values first:

Row | Kd [1] [µM] | Kd [2] [µM] | Kd (Dihydropteroate synthase) [µM] | IC50 [7] [µM] | Kd [8] [µM] | Structure (SMILES) | Activity [3] | Activity [4] | Activity [5] | Activity [6]
7 | 12.6 | 10.8 | 76.2 | 41 | 11 | Nc1nc2[nH]c(S)nc2c(=O)[nH]1 |  |  |  | 
8 | 2.81 | 7.26 | 9.74 |  |  | Nc1nc2[nH]c(SCc3ccccc3C(F)(F)F)nc2c(=O)[nH]1 |  |  |  | 
9 | 2.8 | 21.7 | 1.6 |  |  | COc1ccccc1C(=O)CSc1nc2nc(N)[nH]c(=O)c2[nH]1 |  |  |  | 
10 | 1.85 | 42.7 | 7.8 |  |  | CC(=O)CSc1nc2c(=O)[nH]c(N)nc2[nH]1 |  |  |  | 
11 | 1.8 | 7.5 | 8.2 |  |  | CC(Sc1nc2nc(N)[nH]c(=O)c2[nH]1)C(=O)c1ccccc1 (stereo not drawn) |  |  |  | 
12 | 1.4 | 10.3 | 3.9 |  |  | Nc1nc2nc(SCC(=O)c3ccccc3)[nH]c2c(=O)[nH]1 |  |  |  | 
